{
  "source": "ChEMBL document CHEMBL1208778",
  "about": "“Synthesis and anti-cancer activity of chalcone linked imidazolones” (2010)",
  "key": {"[1]": {"system": "HOP-62", "test": "Growth inhibition of human HOP62 cells", "type": "functional", "in_short": "(§1)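 Five-dose testing was run within the NCI (Bethesda) in vitro Anticancer Screen Program on a panel of 53 human tumour cell lines from nine cancer types. Growth inhibition is reported as GI50.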"}, "[2]": {"system": "OVCAR-8", "test": "Growth inhibition of human OVCAR8 cells", "type": "functional", "in_short": "as §1"}, "[3]": {"system": "NCI-H23", "test": "Growth inhibition of human NCI-H23 cells", "type": "functional", "in_short": "as §1"}, "[4]": {"system": "MCF7", "test": "Cell cycle arrest in human MCF7 cells assessed as accumulation at G1 phase at 30 uM after 24 hrs by FACS analysis", "type": "functional", "in_short": "(§2)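 MCF-7 cells were treated at 30 µM for 24 h alongside a DMSO control. Fractions in G0, G1, S and G2/M phases were measured by FACS, and values are means of three experiments.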"}, "[5]": {"system": "Malme-3M", "test": "Growth inhibition of human MALME-3M cells", "type": "functional", "in_short": "as §1"}, "[6]": {"system": "M14", "test": "Growth inhibition of human M14 cells", "type": "functional", "in_short": "as §1"}, "[7]": {"system": "SN12C", "test": "Growth inhibition of human SN12C cells", "type": "functional", "in_short": "(§3)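 Compounds that passed a preliminary screen were tested at five doses in the NCI (Bethesda) in vitro Anticancer Screen Program against a 53-line human tumour panel spanning leukemia, lung, colon, CNS, melanoma, ovarian, renal, prostate and breast. Growth inhibition is reported as GI50.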"}, "[8]": {"system": "SK-MEL-2", "test": "Growth inhibition of human SK-MEL-2 cells", "type": "functional", "in_short": "as §1"}, "[9]": {"system": "MCF7", "test": "Induction of apoptosis in human MCF7 cells assessed as […] in PARP cleavage at 30 uM after 24 hrs by Western blot analysis", "type": "functional, cell-based", "in_short": "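MCF-7 breast carcinoma cells were exposed to 30 µM compound for 24 h, with CA-4 as positive control. Cell lysates were then immunoblotted with antibodies to procaspase-7 and cleavage-specific PARP, using β-actin as loading control.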"}, "[10]": {"test": "Growth inhibition of human RPMI8266 cells", "type": "functional", "in_short": "as §1"}, "[11]": {"system": "MCF7", "test": "Cell cycle arrest in human MCF7 cells assessed as accumulation at S phase at 10 uM after 24 hrs by FACS analysis", "type": "functional", "in_short": "(§4)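 MCF-7 breast carcinoma cells were exposed to 10 µM test compound for 24 h, with DMSO as the vehicle control. Cell-cycle distribution was read by FACS as the percentage of cells in G0, G1, S and G2/M.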"}, "[12]": {"system": "PC-3", "test": "Growth inhibition of human PC3 cells", "type": "functional", "in_short": "as §1"}, "[13]": {"system": "TK-10", "test": "Growth inhibition of human TK10 cells", "type": "functional", "in_short": "as §3"}, "[14]": {"system": "SK-MEL-28", "test": "Growth inhibition of human SK-MEL-28 cells", "type": "functional", "in_short": "as §1"}, "[15]": {"system": "HOP-92", "test": "Growth inhibition of human HOP92 cells", "type": "functional", "in_short": "as §1"}, "[16]": {"system": "OVCAR-4", "test": "Growth inhibition of human OVCAR4 cells", "type": "functional", "in_short": "as §1"}, "[17]": {"system": "A498", "test": "Growth inhibition of human A498 cells", "type": "functional", "in_short": "as §1"}, "[18]": {"system": "CAKI-1", "test": "Growth inhibition of human Caki1 cells", "type": "functional", "in_short": "as §1"}, "[19]": {"test": "Growth inhibition of human Hs 578T cells", "type": "functional", "in_short": "as §1"}, "[20]": {"system": "T47D", "test": "Growth inhibition of human T47D cells", "type": "functional", "in_short": "as §3"}, "[21]": {"system": "HCT-15", "test": "Growth inhibition of human HCT15 cells", "type": "functional", "in_short": "as §1"}, "[22]": {"system": "A549", "test": "Growth inhibition of human A549 cells", "type": "functional", "in_short": "as §1"}, "[23]": {"system": "SF-268", "test": "Growth inhibition of human SF268 cells", "type": "functional", "in_short": "as §1"}, "[24]": {"system": "HT-29", "test": "Growth inhibition of human HT-29 cells", "type": "functional", "in_short": "as §1"}, "[25]": {"system": "SW-620", "test": "Growth inhibition of human SW620 cells", "type": "functional", "in_short": "as §3"}, "[26]": {"system": "HCT-116", "test": "Growth inhibition of human HCT116 cells", "type": "functional", "in_short": "as §1"}, "[27]": {"system": "ACHN", "test": "Growth inhibition of human ACHN cells", "type": "functional", "in_short": "as §1"}, "[28]": {"system": "MCF7", "test": "Cell cycle arrest in human MCF7 cells assessed as accumulation at S phase at 30 uM after 24 hrs by FACS analysis", "type": "functional", "in_short": "as §2"}, "[29]": {"system": "SK-MEL-5", "test": "Growth inhibition of human SK-MEL-5 cells", "type": "functional", "in_short": "as §1"}, "[30]": {"system": "NCI-H322M", "test": "Growth inhibition of human NCI-H322M cells", "type": "functional", "in_short": "as §1"}, "[31]": {"system": "MCF7", "test": "Cell cycle arrest in human MCF7 cells assessed as accumulation at G0 phase at 10 uM after 24 hrs by FACS analysis", "type": "functional", "in_short": "as §4"}, "[32]": {"system": "UACC-257", "test": "Growth inhibition of human UACC257 cells", "type": "functional", "in_short": "as §3"}},
  "note": "The source made the active and inactive calls. The rule behind the calls is not given here.",
  "data": [
    {"smiles": "COc1cc(/C=C/C(=O)c2cccc(-n3cc(-c4ccc(Cl)cc4)[nH]c3=O)c2)ccc1O", "values": [
      {"measurement": "GI50", "setting": "[1]", "value": 2840, "unit": "nM"},
      {"measurement": "GI50", "setting": "[2]", "value": 4.18, "unit": "µM"},
      {"measurement": "GI50", "setting": "[3]", "value": 3.18, "unit": "µM"},
      {"measurement": "Activity", "setting": "[4]", "value": 50.61, "unit": "%"},
      {"measurement": "GI50", "setting": "[5]", "value": 3.06, "unit": "µM"},
      {"measurement": "GI50", "setting": "[6]", "value": 2860, "unit": "nM"},
      {"measurement": "GI50", "setting": "[7]", "value": 2870, "unit": "nM"},
      {"measurement": "GI50", "setting": "[8]", "value": 3.66, "unit": "µM"},
      {"measurement": "Activity", "setting": "[9]", "value": "Active"},
      {"measurement": "GI50", "setting": "[10]", "value": 1330, "unit": "nM"},
      {"measurement": "Activity", "setting": "[11]", "value": 18.1, "unit": "%"},
      {"measurement": "GI50", "setting": "[12]", "value": 1950, "unit": "nM"},
      {"measurement": "GI50", "setting": "[13]", "value": 4.67, "unit": "µM"},
      {"measurement": "GI50", "setting": "[14]", "value": 2060, "unit": "nM"},
      {"measurement": "GI50", "setting": "[15]", "value": 1260, "unit": "nM"},
      {"measurement": "GI50", "setting": "[16]", "value": 4.64, "unit": "µM"},
      {"measurement": "GI50", "setting": "[17]", "value": 2820, "unit": "nM"},
      {"measurement": "GI50", "setting": "[18]", "value": 2640, "unit": "nM"},
      {"measurement": "GI50", "setting": "[19]", "value": 4.67, "unit": "µM"},
      {"measurement": "GI50", "setting": "[20]", "value": 3.09, "unit": "µM"},
      {"measurement": "GI50", "setting": "[21]", "value": 1800, "unit": "nM"},
      {"measurement": "GI50", "setting": "[22]", "value": 6.78, "unit": "µM"},
      {"measurement": "GI50", "setting": "[23]", "value": 2500, "unit": "nM"},
      {"measurement": "GI50", "setting": "[24]", "value": 2970, "unit": "nM"},
      {"measurement": "GI50", "setting": "[25]", "value": 2000, "unit": "nM"},
      {"measurement": "GI50", "setting": "[26]", "value": 1460, "unit": "nM"},
      {"measurement": "GI50", "setting": "[27]", "value": 2190, "unit": "nM"},
      {"measurement": "Activity", "setting": "[28]", "value": 6.17, "unit": "%"},
      {"measurement": "GI50", "setting": "[29]", "value": 1800, "unit": "nM"},
      {"measurement": "GI50", "setting": "[30]", "value": 4.58, "unit": "µM"},
      {"measurement": "Activity", "setting": "[31]", "value": 3.56, "unit": "%"},
      {"measurement": "GI50", "setting": "[32]", "value": 8.69, "unit": "µM"}
    ]}
  ]
}
